Source: ChEMBL document CHEMBL1799936, “Azaphilones from the endophyte Chaetomium globosum” (2011)
Values after ≈ are worked out from the molar mass of the structure shown. Active and inactive are the calls of the source. The calls are words filed in the database; no cut-off is given here.

What was measured:
Pyricularia grisea = assay: Antimicrobial activity against Magnaporthe grisea mycelia assessed as growth inhibition; assay type: functional
Globisporangium ultimum = assay: Antimicrobial activity against Pythium ultimum mycelia assessed as growth inhibition; assay type: functional
Enterococcus faecalis = assay: Antibiotic activity against cytolysin-positive Enterococcus faecalis MMH594 infected in intestine of Caenorhabditis elegans glp-4(bn2ts);sek-1(km4) mutant infection model assessed as nematode survival at 50 to 100 ug/mL after 168 hrs by liquid infection assay; assay type: functional, organism-based
Procedure, shortened: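 C. elegans glp-4(bn2ts);sek-1(km4) synchronized L4 to young adult worms, fed E. coli OP50, infected on E. faecalis MMH594 lawn, then moved to liquid medium (19% BHI, 80% M9, 80 μg mL-1 kanamycin, 1% DMSO) with compound at 100 and 50 μg mL-1 final. Survival scored at 3, 48, 120, 168 h. Ampicillin positive control.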

Structure (SMILES)	MIC (Pyricularia grisea) [mg/L]	MIC (Globisporangium ultimum) [mg/L]	Activity (Enterococcus faecalis)
CC[C@H](C)/C=C/C1=CC2=C(Cl)C(=O)[C@@]3(C)OC(=O)C(C(=O)[C@@H](C)[C@@H](C)O)=C3C2=CO1 [CHAETOVIRIDIN A]	1.23 (≈ 2.84 µM)	33.3 (≈ 76.9 µM)	inactive
CC[C@H](C)/C=C/C1=CC2=CC(=O)[C@@]3(C)OC(=O)C(C(=O)[C@@H](C)[C@@H](C)O)=C3C2=CO1	–	–	inactive
CC[C@H](C)/C=C/C1=CC2=C(Cl)C(=O)[C@@]3(C)OC(=O)C(C(=O)[C@H](C)[C@@H](C)O)=C3C2=CO1	–	–	inactive
CC(O)C(C)C1(O)O[C@]2(C)C(=O)C(Cl)=C3C=C(/C=C/[C@@H](C)[C@@H](C)O)OC=C3[C@@H]2[C@@H]1C(=O)O (stereo partly specified)	–	–	inactive
CC[C@H](C)/C=C/C1=CC2=C(Cl)C(=O)[C@@]3(C)OC(=O)[C@@H](C(=O)[C@@H](C)[C@H](C)O)[C@H]3C2=CO1	–	–	inactive
CC[C@H](C)/C=C/C1=CC2=C(Cl)C(=O)[C@@]3(C)OC(=O)C(C(=O)[C@@H](C)[C@H](C)O)=C3C2=CO1	–	–	inactive
C[C@H](O)[C@H](C)C(=O)[C@@H]1C(=O)O[C@]2(C)C(=O)C(Cl)=C3C=C(/C=C/[C@@H](C)[C@@H](C)O)OC=C3[C@H]12	–	–	inactive
C/C=C(\C)C(=O)C1=C2C3=COC(/C=C/[C@@H](C)CC)=CC3=C(Cl)C(=O)[C@@]2(C)OC1=O	–	–	inactive
CC[C@H](C)/C=C/C1=CC2=C(Cl)C(=O)[C@@]3(C)OC(=O)C(C(=O)[C@H](C)CC)=C3C2=CO1	–	–	inactive
CC[C@H](C)/C=C/C1=CC2=C(Cl)C(=O)[C@@]3(C)OC(=O)C4=C(C(C)C(C)O)OC(O1)C2(O)C43O (stereo partly specified)	–	–	inactive
C/C=C(\C)C(=O)[C@@H]1C(=O)O[C@]2(C)C(=O)C(Cl)=C3C=C(/C=C/[C@@H](C)CC)OC=C3[C@H]12	–	–	inactive
CC[C@H](C)/C=C/C1=CC2=C(Cl)C(=O)[C@@]3(C)OC(O)(C(C)C(C)O)[C@@H](C(=O)O)[C@H]3C2=CO1 (stereo partly specified) [CHAETOVIRIDIN B]	1.23 (≈ 2.72 µM)	33.3 (≈ 73.5 µM)	inactive
